Reference: ChEMBL document CHEMBL2407075, “Sulphonamido-quinoxalines: search for anticancer agent” (Eur J Med Chem, 2013)

Columns and labels:
Assay type in all cases: functional
SR = test: Growth inhibition of human SR cells assessed as cell growth at 10^-8 M after 48 hrs by sulforhodamine B assay; conditions: read-out: Activity
HOP-62 = test: Growth inhibition of human HOP62 cells assessed as cell growth at 10^-6 M after 48 hrs by sulforhodamine B assay; conditions: HOP-62, 48 h, read-out: Activity
Method in brief: (§1)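 Five-dose screen at NCI. Cells in RPMI 1640 with 5% FBS and 2 mM L-glutamine, seeded at 5000–40,000 cells/well and grown 24 h at 37 °C, 5% CO2 before dosing, with time-zero plates TCA-fixed. Drug diluted from DMSO stock to 0.01, 0.1, 1, 10 and 100 µM final, 48 h. Cells fixed with cold TCA (10% final), stained with 0.4% SRB and read at 515 nm. Percent growth from Tz, control and test absorbances; GI50, TGI and LC50 from dose-response curves.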

[1] = Growth inhibition of human HCC2998 cells assessed as cell growth at 10^-7 M after 48 hrs by sulforhodamine B assay; conditions: HCC 2998, 48 h, read-out: Activity; method in brief: as §1
786-0 [2] = test: Growth inhibition of human 786-0 cells assessed as cell growth at 10^-6 M after 48 hrs by sulforhodamine B assay; conditions: 786-0, 48 h, read-out: Activity
Method in brief: (§2)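 Five-dose NCI-60 run (0.01, 0.1, 1, 10 and 100 µM, as 10-fold dilutions from a DMSO stock made at 400× the top final level). Cells were grown in RPMI 1640 with 5% FBS and 2 mM glutamine and plated for 24 h. They were then exposed for 48 h at 37 °C and 5% CO2. TCA fixation was followed by SRB staining with A515 read-out. Percent growth was taken relative to time-zero and control plates.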

A498 = test: Growth inhibition of human A498 cells after 48 hrs by sulforhodamine B assay; conditions: A498, 48 h; for CC50: read-out: LC50 (the source's name)
Method in brief: (§3)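 Adherent cells in RPMI 1640 with 5% FBS and 2 mM L-glutamine were plated at 5000–40,000 cells/well and grown 24 h. Five concentrations (0.01–100 µM, DMSO stock) were added for 48 h at 37 °C. Cells were fixed with cold TCA (10% final) and stained with SRB, read at 515 nm. GI50 came from log concentration–growth curves against time-zero and control plates.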

NCI-H460 = test: Growth inhibition of human NCI-H460 cells assessed as cell growth at 10^-4 M after 48 hrs by sulforhodamine B assay; conditions: NCI-H460, 48 h, read-out: Activity
UO-31 = test: Growth inhibition of human UO31 cells after 48 hrs by sulforhodamine B assay; conditions: UO-31, 48 h; for CC50: read-out: LC50 (the source's name)
Method in brief: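 NCI-60 screen. Cells grown in RPMI 1640 with 5% FBS and 2 mM L-glutamine, plated at 5000–40,000 cells/well and preincubated 24 h at 37 °C, 5% CO2. A time-zero plate is TCA-fixed at drug addition. DMSO stocks diluted in medium; five concentrations (0.01, 0.1, 1, 10, 100 µM). Exposure 48 h, then cold TCA fixation and 0.4% SRB staining, absorbance at 515 nm. GI50 is taken from the growth-percentage curve relative to time zero and control.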

SF-268 = test: Growth inhibition of human SF268 cells assessed as cell growth at 10^-5 M after 48 hrs by sulforhodamine B assay; conditions: SF-268, 48 h, read-out: Activity
SNB-19 [3] = test: Growth inhibition of human SNB19 cells after 48 hrs by sulforhodamine B assay; conditions: SNB-19, 48 h; for CC50: read-out: LC50 (the source's name); method in brief: as §3
MCF7 = test: Growth inhibition of human MCF7 cells assessed as cell growth at 10^-8 M after 48 hrs by sulforhodamine B assay; conditions: MCF7, 48 h, read-out: Activity
ACHN = test: Growth inhibition of human ACHN cells assessed as cell growth at 10^-5 M after 48 hrs by sulforhodamine B assay; conditions: read-out: Activity; method in brief: as §2
M14 = test: Growth inhibition of human M14 cells assessed as cell growth at 10^-5 M after 48 hrs by sulforhodamine B assay; conditions: M14, 48 h, read-out: Activity
SNB-19 [4] = test: Growth inhibition of human SNB19 cells assessed as cell growth at 10^-8 M after 48 hrs by sulforhodamine B assay; conditions: SNB-19, 48 h, read-out: Activity
786-0 [5] = test: Growth inhibition of human 786-0 cells after 48 hrs by sulforhodamine B assay; conditions: 786-0, 48 h, read-out: LC50 (the source's name); method in brief: as §3
SNB-19 [6] = test: Growth inhibition of human SNB19 cells assessed as cell growth at 10^-7 M after 48 hrs by sulforhodamine B assay; conditions: SNB-19, 48 h, read-out: Activity
A549 = test: Growth inhibition of human A549/ATCC cells assessed as cell growth at 10^-5 M after 48 hrs by sulforhodamine B assay; conditions: A549, 48 h, read-out: Activity; method in brief: as §2
SN12C = test: Growth inhibition of human SN12C cells assessed as cell growth at 10^-5 M after 48 hrs by sulforhodamine B assay; conditions: read-out: Activity
HT-29 = test: Growth inhibition of human HT-29 cells assessed as cell growth at 10^-5 M after 48 hrs by sulforhodamine B assay; conditions: HT-29, 48 h, read-out: Activity; method in brief: as §1
KM12 = test: Growth inhibition of human KM12 cells assessed as cell growth at 10^-4 M after 48 hrs by sulforhodamine B assay; conditions: KM12, 48 h, read-out: Activity
NCI-H226 = test: Growth inhibition of human NCI-H226 cells assessed as cell growth at 10^-5 M after 48 hrs by sulforhodamine B assay; conditions: NCI-H226, 48 h, read-out: Activity
SK-OV-3 [7] = test: Growth inhibition of human SKOV3 cells assessed as cell growth at 10^-7 M after 48 hrs by sulforhodamine B assay; conditions: SK-OV-3, 48 h, read-out: Activity
OVCAR-5 = test: Growth inhibition of human OVCAR5 cells assessed as cell growth at 10^-4 M after 48 hrs by sulforhodamine B assay; conditions: OVCAR-5, 48 h, read-out: Activity
[8] = Growth inhibition of human NCI-ADR-RES cells assessed as cell growth at 10^-5 M after 48 hrs by sulforhodamine B assay; conditions: read-out: Activity
Malme-3M = test: Growth inhibition of human MALME-3M cells assessed as cell growth at 10^-8 M after 48 hrs by sulforhodamine B assay; conditions: read-out: Activity
SK-OV-3 [9] = test: Growth inhibition of human SKOV3 cells assessed as cell growth at 10^-6 M after 48 hrs by sulforhodamine B assay; conditions: SK-OV-3, 48 h, read-out: Activity
[10] = Growth inhibition of human HCC2998 cells after 48 hrs by sulforhodamine B assay; conditions: HCC 2998, 48 h; for CC50: read-out: LC50 (the source's name); method in brief: as §3
[11] = Growth inhibition of human NCI-ADR-RES cells assessed as cell growth at 10^-4 M after 48 hrs by sulforhodamine B assay; conditions: read-out: Activity
786-0 [12] = test: Growth inhibition of human 786-0 cells assessed as cell growth at 10^-7 M after 48 hrs by sulforhodamine B assay; conditions: 786-0, 48 h, read-out: Activity; method in brief: as §2
K562 = test: Growth inhibition of human K562 cells assessed as cell growth at 10^-7 M after 48 hrs by sulforhodamine B assay; conditions: K562, 48 h, read-out: Activity

| SMILES | growth at 0.01 µM (SR) [%] | growth at 1 µM (HOP-62) [%] | growth at 0.1 µM [1] [%] | growth at 1 µM (786-0 [2]) [%] | CC50 (A498) [µM] | growth at 100 µM (NCI-H460) [%] | CC50 (UO-31) [µM] | growth at 10 µM (SF-268) [%] | TGI (SNB-19 [3]) [µM] | CC50 (SNB-19 [3]) [µM] | growth at 0.01 µM (MCF7) [%] | growth at 10 µM (ACHN) [%] | growth at 10 µM (M14) [%] | growth at 0.01 µM (SNB-19 [4]) [%] | CC50 (786-0 [5]) [µM] | growth at 0.1 µM (SNB-19 [6]) [%] | growth at 10 µM (A549) [%] | growth at 10 µM (SN12C) [%] | growth at 10 µM (HT-29) [%] | growth at 100 µM (KM12) [%] | further results |
| --- | --- | --- | --- | --- | --- | --- | --- | --- | --- | --- | --- | --- | --- | --- | --- | --- | --- | --- | --- | --- | --- |
| O=S(=O)(Nc1ccc(Cl)cc1)c1ccc2nc(-c3ccccc3)c(-c3ccccc3)nc2c1 | 92 | 105 | 99 | 93 | > 100 | 68 | > 100 | 27 | > 100 | > 100 | 95 | 6 | -27 | 100 | > 100 | 96 | 5 | 21 | -55 | 71 | TGI (UO-31): > 100 µM; growth at 10 µM (NCI-H226): -29%; growth at 0.1 µM (SK-OV-3 [7]): 99%; growth at 100 µM (OVCAR-5): 90%; growth at 10 µM [8]: 14%; growth at 0.01 µM (Malme-3M): 106%; growth at 1 µM (SK-OV-3 [9]): 105%; TGI [10]: > 100 µM; CC50 [10]: > 100 µM; growth at 100 µM [11]: 69%; growth at 0.1 µM (786-0 [12]): 88%; growth at 0.1 µM (K562): 98% |
| O=S(=O)(Nc1ccccn1)c1ccc2nc(-c3ccccc3)c(-c3ccccc3)nc2c1 | 93 | 115 | 100 | 96 | > 100 | 65 | > 100 | 27 | > 100 | > 100 | 95 | 6 | -42 | 100 | > 100 | 93 | 9 | 26 | -37 | 53 | GI50 (A498): 1.67 µM; growth at 10 µM (NCI-H226): -35%; growth at 0.1 µM (SK-OV-3 [7]): 98%; growth at 100 µM (OVCAR-5): 99%; growth at 10 µM [8]: -1%; growth at 0.01 µM (Malme-3M): 97%; growth at 1 µM (SK-OV-3 [9]): 98%; CC50 [10]: > 100 µM; growth at 100 µM [11]: 58%; growth at 0.1 µM (786-0 [12]): 92%; growth at 0.1 µM (K562): 99% |
